The test system of assay [1] is Staphylococcus aureus. Briefly: Antimicrobial activity against epidemic methicillin-resistant Staphylococcus aureus 16 after 24 hrs by MTT assay. The class given is functional. The following applies: Staphylococcus aureus, 16, 24 h. Put shortly:
(§1)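 Broth microdilution MIC in cation-adjusted Mueller-Hinton broth adjusted to 20 mg/L Ca²⁺ and 10 mg/L Mg²⁺. Strains grown on nutrient agar 24 h at 37 °C before testing. Inoculum of 5 × 10⁵ cfu prepared in normal saline against a 0.5 McFarland standard, added to wells and incubated at 37 °C. MTT (5 mg/mL methanolic solution) added for 20 min. Yellow-to-dark-blue colour change indicated growth. MIC = lowest concentration with no growth.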

Assay [2] concerns Staphylococcus aureus. Briefly: Antimicrobial activity against epidemic methicillin-resistant Staphylococcus aureus 15 after 24 hrs by MTT assay. The settings on record: Staphylococcus aureus, 15, 24 h. The assay is classed as functional. Put shortly: as §1
Assay [3] has as its system Staphylococcus aureus. Briefly: Antimicrobial activity against Staphylococcus aureus SA 1199B over-expressing NorA MDR efflux pump after 24 hrs by MTT assay. The assay is classed as functional. Put shortly:
as §1

The next assay relates to Enterococcus faecalis. As to the kind of experiment: Antimicrobial activity against Enterococcus faecalis NCTC 12697 after 24 hrs by MTT assay. The assay is classed as functional. The following applies: NCTC 12697, 24 h. Put shortly: (§2)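 Broth microdilution MIC in cation-adjusted Mueller-Hinton broth supplemented to 20 mg/L Ca2+ and 10 mg/L Mg2+. Strains grown on nutrient agar 24 h at 37 °C. Inoculum of 5 × 10⁵ cfu set in normal saline against a 0.5 McFarland standard. Plates incubated at 37 °C, then MTT (5 mg/mL methanolic, 20 µL) added for 20 min. MIC taken as the lowest concentration with no yellow-to-blue colour change.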

In the next assay the test system is Escherichia coli. As to the kind of experiment: Antimicrobial activity against Escherichia coli NCTC 10418 after 24 hrs by MTT assay. The settings on record: NCTC 10418, 24 h. The assay is classed as functional. A digest of the protocol: as §2
Assay [4] has as its system Staphylococcus aureus. As to the kind of experiment: Antimicrobial activity against Staphylococcus aureus […] after 24 hrs by MTT assay. The class given is functional. A digest of the protocol: as §1
A short description of assay [5]: Cytotoxicity against human U87MG cells after 48 hrs by MTT assay. The settings on record: U-87 MG. The assay is classed as functional, cell-based, U-87MG ATCC. Put shortly: (§3)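 U-87 MG cells in MEM and MDA-MB-231 cells in DMEM, each with 10% FBS, L-glutamine, non-essential amino acids and sodium pyruvate, kept at 5% CO2. Log-phase cells exposed to increasing drug concentrations for 24 h, then grown in fresh medium for a further 48 h. MTT added for 4 h, formazan dissolved in DMSO, absorbance read. Viability normalised to untreated wells after subtracting Triton-treated wells. IC50 derived.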

Assay [6] deals with Jurkat. Briefly: Induction of apoptosis in human Jurkat 16 cells assessed as DNA fragments release from apoptotic nuclei at 50 ug/ml after 48 hrs by propidium iodide based flow cytometry analysis. The assay is classed as functional, cell-based. A digest of the protocol: (§4)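 Cells grown in RPMI with 10% FCS and penicillin/streptomycin at 37 °C, 5% CO2. Plated in duplicate and treated 48 h with increasing concentrations. DNA released from apoptotic nuclei stained with propidium iodide. Percentage DNA fragmentation quantified by flow cytometry.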

For assay [7], the system named is L1236. Briefly: Induction of apoptosis in human L1236 cells assessed as DNA fragments release from apoptotic nuclei at 50 ug/ml after 48 hrs by propidium iodide based flow cytometry analysis. The assay is classed as functional, cell-based. Put shortly:
as §4

Another assay has as its system MDA-MB-231. As to the kind of experiment: Cytotoxicity against human MDA-MB-231 cells after 48 hrs by MTT assay. The class given is functional, cell-based. The settings on record: MDA-MB-231, 48 h. Put shortly:
as §3

Assay [8] has as its system L1236. As to the kind of experiment: Induction of apoptosis in human L1236 cells assessed as DNA fragments release from apoptotic nuclei at 20 ug/ml after 24 hrs by propidium iodide based flow cytometry analysis. The assay is classed as functional, cell-based. A digest of the protocol:
(§5)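 Cells grown in RPMI with 10% FCS and penicillin/streptomycin at 37 °C, 5% CO2. Treated 24 h at 20 µg/mL. Apoptotic DNA fragmentation measured as propidium iodide fluorescence by flow cytometry, reported as percentage of degraded DNA.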

In assay [9] the test system is Jurkat. As to the kind of experiment: Induction of apoptosis in human Jurkat 16 cells assessed as DNA fragments release from apoptotic nuclei after 48 hrs by propidium iodide based flow cytometry analysis. The assay is classed as functional, cell-based. Put shortly: as §4
Assay [10] deals with Jurkat. As to the kind of experiment: Induction of apoptosis in human Jurkat 16 cells assessed as DNA fragments release from apoptotic nuclei at 20 ug/ml after 24 hrs by propidium iodide based flow cytometry analysis. The assay is classed as functional, cell-based. Put shortly:
as §5

In brackets after ≈: the same amount, converted by molar mass. Activity calls are given as the source filed them. No cut-off for these calls is given here. A value given as a limit tells only on which side of the number the result lay.

For `CN(C)[C@@H]1C(O)=C(C(N)=O)C(=O)[C@@]2(O)C(O)=C3C(=O)c4c(O)cccc4[C@@](C)(O)[C@H]3C[C@@H]12` [TETRACYCLINE], the MIC turned out to be 0.5 µg/mL (≈ 1.13 µM) in the assay on Staphylococcus aureus [1]; 0.12 µg/mL (≈ 0.27 µM) against Staphylococcus aureus [2]; 0.25 µg/mL (≈ 0.563 µM) against Staphylococcus aureus [3]; 4 µg/mL (≈ 9 µM) in the assay with Enterococcus faecalis; 0.12 µg/mL (≈ 0.27 µM) in the assay with Escherichia coli; 0.5 µg/mL (≈ 1.13 µM) against Staphylococcus aureus [4].

For `Cn1cc(NC(=O)c2cc(NC(=O)CNC(=N)N)cn2C)cc1C(=O)NCCC(=N)N` [NETROPSIN], the MIC with Staphylococcus aureus [1] worked out at 128 µg/mL (≈ 297 µM); in the assay on Staphylococcus aureus [3], 16 µg/mL (≈ 37.2 µM); with Staphylococcus aureus [4], 64 µg/mL (≈ 149 µM).

Take `COC(=O)Nc1coc(C(=O)Nc2coc(C(=O)NCCc3c[nH]c4ccccc34)c2)c1` [PROXIMICIN C]: the minimal inhibitory concentration (MIC) is more than 256 µg/mL in the assay with Staphylococcus aureus [1]; more than 128 µg/mL in the assay on Staphylococcus aureus [2]; more than 256 µg/mL with Staphylococcus aureus [3]; more than 128 µg/mL in the assay with Enterococcus faecalis; more than 128 µg/mL in the assay on Escherichia coli; more than 256 µg/mL against Staphylococcus aureus [4]. For the same molecule, the IC50 in [5] worked out at 12.7 µg/mL (≈ 29.1 µM); in the assay with MDA-MB-231, 11.4 µg/mL (≈ 26.1 µM). In the assay on Jurkat [6], the outcome was Active. In the assay with L1236 [7], the outcome was inactive.

Consider `COC(=O)Nc1coc(C(=O)Nc2coc(C(=O)NCCc3ccc(O)cc3)c2)c1` [PROXIMICIN B], for which the minimum inhibitory concentration (MIC) against Staphylococcus aureus [1] is 8 µg/mL (≈ 19.4 µM); against Staphylococcus aureus [2], 8 µg/mL (≈ 19.4 µM); with Staphylococcus aureus [3], 4 µg/mL (≈ 9.68 µM); against Enterococcus faecalis, 4 µg/mL (≈ 9.68 µM); against Escherichia coli, more than 128 µg/mL; against Staphylococcus aureus [4], 8 µg/mL (≈ 19.4 µM). Also, the result in the assay with L1236 [8] and in the assay on Jurkat [10] was Active. For the same molecule, in the assay with Jurkat [9], the Activity entry is “Dose-dependent effect”.

The values above are taken from ChEMBL document CHEMBL1955795, “Efficient synthesis and biological evaluation of proximicins A, B and C” (Bioorg Med Chem, 2012).
